Experiments:
[1] = molecular target: Matrix metalloproteinase-9 (Homo sapiens, UniProt P14780); assay: Inhibitory activity against human gelatinase B (Matrix metalloprotease-9)
[2] = molecular target: 72 kDa type IV collagenase (Homo sapiens, UniProt P08253); assay: Inhibitory activity against human gelatinase A (matrix metalloprotease-2 MMP2)
[3] = Maximum plasma concentration (Cmax) after p.o. administration of 200 mg/kg in mice; assay type: ADME, organism-based; parameters: dose 200 mg/kg, route oral; settings: mouse, po
Outline: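 Single 200 mg/kg oral dose in mice, given in 0.5% methyl cellulose. Blood drawn at various time points. Plasma drug extracted with CH3CN and quantified by reverse-phase C18 HPLC using a CH3CN gradient with 0.1% TFA. Peak plasma level taken as Cmax.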

Chain of 72 kDa type IV collagenase (P08253 whole entry): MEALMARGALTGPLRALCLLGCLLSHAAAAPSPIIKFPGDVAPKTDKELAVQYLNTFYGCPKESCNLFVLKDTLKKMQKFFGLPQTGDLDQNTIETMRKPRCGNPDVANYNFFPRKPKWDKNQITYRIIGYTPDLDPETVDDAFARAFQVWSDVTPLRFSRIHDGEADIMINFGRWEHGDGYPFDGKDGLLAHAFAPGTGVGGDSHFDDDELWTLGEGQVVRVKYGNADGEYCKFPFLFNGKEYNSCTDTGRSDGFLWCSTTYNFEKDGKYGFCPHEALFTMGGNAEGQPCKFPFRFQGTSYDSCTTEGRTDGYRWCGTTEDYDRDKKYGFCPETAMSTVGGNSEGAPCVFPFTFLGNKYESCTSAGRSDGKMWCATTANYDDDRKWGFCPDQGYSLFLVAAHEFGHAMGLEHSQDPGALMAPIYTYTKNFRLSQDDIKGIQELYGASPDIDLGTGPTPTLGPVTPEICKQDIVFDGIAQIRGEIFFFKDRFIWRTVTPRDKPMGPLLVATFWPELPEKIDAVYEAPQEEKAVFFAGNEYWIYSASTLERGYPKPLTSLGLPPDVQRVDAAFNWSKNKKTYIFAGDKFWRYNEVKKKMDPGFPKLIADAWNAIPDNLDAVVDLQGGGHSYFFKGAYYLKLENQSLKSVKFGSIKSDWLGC
Chain of Matrix metalloproteinase-9 (P14780 whole entry): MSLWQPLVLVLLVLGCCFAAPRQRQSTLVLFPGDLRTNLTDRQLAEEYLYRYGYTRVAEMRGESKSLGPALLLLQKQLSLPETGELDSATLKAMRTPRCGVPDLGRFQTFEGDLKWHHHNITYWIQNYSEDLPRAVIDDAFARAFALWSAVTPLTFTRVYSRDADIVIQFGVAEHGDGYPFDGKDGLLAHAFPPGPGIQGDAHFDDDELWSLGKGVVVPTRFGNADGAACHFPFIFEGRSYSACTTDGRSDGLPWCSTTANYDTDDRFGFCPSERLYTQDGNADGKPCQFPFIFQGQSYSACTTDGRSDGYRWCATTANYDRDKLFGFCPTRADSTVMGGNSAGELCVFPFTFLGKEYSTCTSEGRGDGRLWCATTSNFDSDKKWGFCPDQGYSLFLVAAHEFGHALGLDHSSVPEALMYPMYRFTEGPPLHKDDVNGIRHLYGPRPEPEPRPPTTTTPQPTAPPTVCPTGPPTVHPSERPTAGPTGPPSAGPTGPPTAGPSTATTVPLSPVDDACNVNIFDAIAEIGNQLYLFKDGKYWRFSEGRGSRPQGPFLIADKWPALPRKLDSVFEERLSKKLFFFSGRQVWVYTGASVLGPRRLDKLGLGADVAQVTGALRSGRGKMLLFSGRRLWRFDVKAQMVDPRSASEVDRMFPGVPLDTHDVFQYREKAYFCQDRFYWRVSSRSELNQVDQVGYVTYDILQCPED

Row | IC50 [1] [µM] | IC50 [2] [µM] | Cmax [3] [µM] | SMILES
1 | 7.8 | 1 | – | COc1ccc(C#Cc2ccc(S(=O)(=O)N[C@H](Cc3ccccc3)C(=O)O)cc2)cc1
2 | > 10 | > 1 | – | O=C(O)[C@@H](Cc1c[nH]c2ccccc12)NS(=O)(=O)c1ccc(Cc2ccccc2)cc1
3 | 0.005 | 0.0013 | – | O=C(NO)[C@@H](Cc1c[nH]c2ccccc12)NS(=O)(=O)c1ccc(-c2ccccc2)cc1
4 | 2.1 | 0.05 | – | CC(C)[C@@H](NS(=O)(=O)c1ccc(NC(=O)c2ccccc2)cc1)C(=O)O
5 | 3.4 | > 1 | – | O=C(O)[C@@H](Cc1c[nH]c2ccccc12)NS(=O)(=O)c1ccccc1
6 | 1.5 | > 1 | – | O=C(O)[C@@H](Cc1c[nH]c2ccccc12)NS(=O)(=O)c1ccc(C#Cc2ccccc2[N+](=O)[O-])s1
7 | 0.24 | 0.05 | – | O=C(O)[C@@H](Cc1c[nH]c2ccccc12)NS(=O)(=O)c1ccc(C#Cc2ccccc2)cc1
8 | > 50 | > 1 | – | O=C(N[C@H](Cc1ccccc1)C(=O)NO)c1ccc(-c2ccccc2)cc1
9 | 0.081 | 0.0065 | 3.5 | COc1ccc(-c2ccc(S(=O)(=O)N[C@H](Cc3c[nH]c4ccccc34)C(=O)O)cc2)cc1
10 | 0.25 | 0.05 | – | O=C(O)[C@@H](Cc1c[nH]c2ccccc12)NS(=O)(=O)c1ccc(Oc2ccccc2)cc1
11 | > 10 | > 1 | – | O=C(O)[C@@H](Cc1c[nH]c2ccccc12)NS(=O)(=O)c1ccc2oc3ccccc3c2c1
12 | 1.1 | > 1 | 334 | CC(C)[C@@H](NS(=O)(=O)c1ccc(Oc2ccccc2)cc1)C(=O)O
13 | – | < 0.04 | – | Cc1ccc(C(=O)Nc2ccc(S(=O)(=O)N[C@H](Cc3ccccc3)C(=O)O)cc2)cc1
14 | 0.35 | 0.05 | – | O=C(O)[C@@H](Cc1c[nH]c2ccccc12)NS(=O)(=O)c1ccc(/N=N/c2ccccc2)cc1
15 | – | 0.0067 | 8.3 | CSc1ccc(C(=O)Nc2ccc(S(=O)(=O)N[C@@H](C(=O)O)C(C)C)cc2)cc1
16 | 0.27 | < 0.04 | – | CC(C)[C@@H](NS(=O)(=O)c1ccc(NC(=O)c2ccc([N+](=O)[O-])cc2)cc1)C(=O)O
17 | 0.024 | 0.01 | 119 | COc1ccc(C#Cc2ccc(S(=O)(=O)N[C@H](Cc3ccccc3)C(=O)O)s2)cc1
18 | 1 | – | – | O=C(NO)C(Cc1ccccc1)NS(=O)(=O)c1ccccc1 (configuration not stated)
19 | – | < 0.04 | – | O=C(Nc1ccc(S(=O)(=O)N[C@H](Cc2c[nH]c3ccccc23)C(=O)O)cc1)c1ccccc1
20 | 8.8 | > 1 | – | O=C(O)c1ccc(C#Cc2ccc(S(=O)(=O)N[C@H](Cc3c[nH]c4ccccc34)C(=O)O)cc2)cc1
21 | > 10 | > 1 | – | O=C(Nc1ccccc1)Nc1ccc(S(=O)(=O)N[C@H](Cc2c[nH]c3ccccc23)C(=O)O)cc1
22 | 0.072 | 0.066 | 97.5 | COc1ccc(-c2ccc(S(=O)(=O)N[C@@H](C(=O)O)C(C)C)s2)cc1
23 | 0.016 | 0.034 | 10.8 | Cc1ccc(C#Cc2ccc(S(=O)(=O)N[C@H](Cc3c[nH]c4ccccc34)C(=O)O)cc2)cc1

Row | IC50 [1] [µM] | IC50 [2] [µM] | Cmax [3] [µM] | SMILES
24 | – | 0.13 | – | CC(C)[C@@H](NS(=O)(=O)c1ccc(-c2nnn(-c3ccccc3)n2)cc1)C(=O)O
25 | > 10 | > 1 | – | O=C(O)[C@@H](Cc1c[nH]c2ccccc12)NS(=O)(=O)c1ccc2ccccc2c1
26 | 0.014 | 0.053 | 284 | Cc1ccc(C#Cc2ccc(S(=O)(=O)N[C@@H](C(=O)O)C(C)C)s2)cc1
27 | > 1000 | – | – | O=C(NO)[C@H](Cc1ccccc1)NS(=O)(=O)c1ccccc1
28 | > 10 | > 1 | – | O=C(c1ccccc1)c1ccc(S(=O)(=O)N[C@H](Cc2c[nH]c3ccccc23)C(=O)O)cc1
29 | – | 0.017 | 2.5 | O=C(NO)[C@@H](Cc1ccccc1)NS(=O)(=O)c1ccc(-c2ccccc2)cc1
30 | – | 0.0083 | 2.5 | O=C(O)[C@@H](Cc1c[nH]c2ccccc12)NS(=O)(=O)c1ccc(-c2nnn(-c3ccc(Br)cc3)n2)cc1
31 | 0.73 | – | – | O=C(NO)[C@@H](Cc1ccccc1)NS(=O)(=O)c1ccccc1
32 | – | 0.013 | 2.1 | COc1ccc(-n2nnc(-c3ccc(S(=O)(=O)N[C@H](Cc4c[nH]c5ccccc45)C(=O)O)cc3)n2)cc1
33 | 1.2 | > 1 | – | Cc1ccc(C#Cc2ccc(S(=O)(=O)N[C@@H](C(=O)O)C(C)C)cc2)cc1
34 | 0.58 | 0.11 | 12.1 | O=C(O)[C@@H](Cc1ccccc1)NS(=O)(=O)c1ccc(-c2nnn(-c3ccccc3)n2)cc1
35 | – | < 0.2 | 1.2 | Cc1ccc(-n2nnc(-c3ccc(S(=O)(=O)N[C@H](Cc4ccccc4)C(=O)O)cc3)n2)cc1
36 | – | < 1 | – | O=C(Nc1ccc(S(=O)(=O)N[C@H](Cc2ccccc2)C(=O)O)cc1)c1ccccc1
37 | 0.04 | < 0.1 | 89.9 | COc1ccc(-c2ccc(S(=O)(=O)N[C@@H](C(=O)O)C(C)C)cc2)cc1
38 | 1.1 | 1 | – | COc1cccc(-c2ccc(S(=O)(=O)N[C@H](Cc3c[nH]c4ccccc34)C(=O)O)cc2)c1
39 | 0.023 | – | – | O=C(O)[C@@H](Cc1c[nH]c2ccccc12)NS(=O)(=O)c1ccc(C#Cc2ccc([N+](=O)[O-])cc2)s1
40 | > 10 | > 1 | – | O=C(Nc1ccccc1)c1ccc(S(=O)(=O)N[C@H](Cc2c[nH]c3ccccc23)C(=O)O)cc1
41 | 0.18 | 0.053 | 34.3 | O=C(O)[C@@H](Cc1c[nH]c2ccccc12)NS(=O)(=O)c1ccc(-c2ccccc2)cc1
42 | 0.8 | – | – | O=C(O)[C@H](Cc1ccccc1)NS(=O)(=O)c1ccc(-c2ccccc2)cc1
43 | 0.00054 | 0.002 | 5.8 | CC(C)[C@@H](NS(=O)(=O)c1ccc(Oc2ccccc2)cc1)C(=O)NO
44 | – | 0.31 | 291 | O=C(O)[C@@H](Cc1ccccc1)NS(=O)(=O)c1ccc(-c2ccccc2)cc1
45 | > 50 | > 1 | – | O=C(N[C@H](Cc1ccccc1)C(=O)O)c1ccc(-c2ccccc2)cc1

Row | SMILES | IC50 [1] [µM] | IC50 [2] [µM] | Cmax [3] [µM]
46 | O=C(O)[C@@H](Cc1ccccc1)NS(=O)(=O)c1ccc(-c2nnn(-c3ccc(C4CCCCC4)cc3)n2)cc1 | – | 0.28 | –

From ChEMBL document CHEMBL1131478 (J Med Chem, 1998)
